In ChEMBL document CHEMBL4689842, “EUbOPEN Chemogenomics Library wave 1” (2021):

Tested on: HEK-293T
Assay: Multiplex assay against HEK293T;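 for Population Tubulin-Different-Phenotype (%): share of the cells with healthy nuclei that show this phenotype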
Format: toxicity, cell-based
Settings: human
Outline: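 At seeding, live cells were stained with Hoechst33342, BioTracker Green Microtubule Cytoskeleton Dye, MitoTracker Red and Annexin V Alexa Fluor 680. After compound addition they were imaged on a CQ1 microscope at 37°C and 5% CO2, and CellPathfinder machine-learning gating sorted them into Hoechst high-intensity objects or normal cells, with normal cells further split into healthy, pyknosed or fragmented nuclei and pyknosed cells into mitotic or apoptotic. Tubulin, mitochondrial-mass and membrane-permeability phenotypes are given as per cents of cells with healthy nuclei.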

[1] = 12 h, 1 µM, compound concentration 1 uM, replicate 1
[2] = 12 h, 1 µM, compound concentration 1 uM, replicate 2
[3] = 12 h, 10 µM, compound concentration 10 uM, replicate 1
[4] = 12 h, 10 µM, compound concentration 10 uM, replicate 2
[5] = 24 h, 1 µM, compound concentration 1 uM, replicate 1
[6] = 24 h, 1 µM, compound concentration 1 uM, replicate 2
[7] = 24 h, 10 µM, compound concentration 10 uM, replicate 1
[8] = 24 h, 10 µM, compound concentration 10 uM, replicate 2
[9] = 48 h, 1 µM, compound concentration 1 uM, replicate 1
[10] = 48 h, 1 µM, compound concentration 1 uM, replicate 2
[11] = 48 h, 10 µM, compound concentration 10 uM, replicate 1
[12] = 48 h, 10 µM, compound concentration 10 uM, replicate 2

Cc1nc(-c2ccc(-c3ccc(C(=O)N4CCc5cc6c(cc54)C4(CCN(C)CC4)CO6)cc3)c(C)c2)no1 [SB-224289]
Population Apoptotic (%) [1]: 59%
Population Fragmented Nuclei (%) [1]: 17%
Population Hoechst High Intensity Objects (%) [1]: 14%
Population Membrane Permeable-Phenotype (%) [1]: 2%
Population Mitochondria Different-Phenotype (%) [1]: 94%
Population Mitotic Cells (%) [1]: 40%
Population Normal (%) [1]: 85%
Population Pyknosed Nuclei (%) [1]: 48%
Population Tubulin-Different-Phenotype (%) [1]: 82%
Total Cell Count [1]: 225
Population Apoptotic (%) [2]: 24%
Population Fragmented Nuclei (%) [2]: 4%
Population Healthy Nuclei (%) [2]: 34%
Population Hoechst High Intensity Objects (%) [2]: 3%
Population Membrane Permeable-Phenotype (%) [2]: 12%
Population Mitochondria Different-Phenotype (%) [2]: 75%
Population Mitotic Cells (%) [2]: 75%
Population Normal (%) [2]: 96%
Population Pyknosed Nuclei (%) [2]: 60%
Population Tubulin-Different-Phenotype (%) [2]: 66%
Total Cell Count [2]: 194
Population Apoptotic (%) [3]: 87%
Population Fragmented Nuclei (%) [3]: 8%
Population Healthy Nuclei (%) [3]: 22%
Population Hoechst High Intensity Objects (%) [3]: 15%
Population Membrane Permeable-Phenotype (%) [3]: 0%
Population Mitochondria Different-Phenotype (%) [3]: 98%
Population Mitotic Cells (%) [3]: 12%
Population Normal (%) [3]: 84%
Population Pyknosed Nuclei (%) [3]: 68%
Population Tubulin-Different-Phenotype (%) [3]: 98%
Total Cell Count [3]: 320
Population Apoptotic (%) [4]: 88%
Population Fragmented Nuclei (%) [4]: 3%
Population Healthy Nuclei (%) [4]: 16%
Population Hoechst High Intensity Objects (%) [4]: 9%
Population Membrane Permeable-Phenotype (%) [4]: 4%
Population Mitochondria Different-Phenotype (%) [4]: 95%
Population Mitotic Cells (%) [4]: 11%
Population Normal (%) [4]: 90%
Population Pyknosed Nuclei (%) [4]: 80%
Population Tubulin-Different-Phenotype (%) [4]: 85%
Total Cell Count [4]: 141
Population Apoptotic (%) [5]: 67%
Population Fragmented Nuclei (%) [5]: 17%
Population Healthy Nuclei (%) [5]: 35%
Population Hoechst High Intensity Objects (%) [5]: 10%
Population Membrane Permeable-Phenotype (%) [5]: 1%
Population Mitochondria Different-Phenotype (%) [5]: 89%
Population Mitotic Cells (%) [5]: 32%
Population Normal (%) [5]: 89%
Population Pyknosed Nuclei (%) [5]: 46%
Population Tubulin-Different-Phenotype (%) [5]: 63%
Total Cell Count [5]: 231
Population Apoptotic (%) [6]: 33%
Population Fragmented Nuclei (%) [6]: 4%
Population Healthy Nuclei (%) [6]: 46%
Population Hoechst High Intensity Objects (%) [6]: 3%
Population Membrane Permeable-Phenotype (%) [6]: 5%
Population Mitochondria Different-Phenotype (%) [6]: 73%
Population Mitotic Cells (%) [6]: 66%
Population Normal (%) [6]: 96%
Population Pyknosed Nuclei (%) [6]: 48%
Population Tubulin-Different-Phenotype (%) [6]: 73%
Total Cell Count [6]: 232
Population Apoptotic (%) [7]: 92%
Population Fragmented Nuclei (%) [7]: 8%
Population Healthy Nuclei (%) [7]: 13%
Population Hoechst High Intensity Objects (%) [7]: 18%
Population Membrane Permeable-Phenotype (%) [7]: 2%
Population Mitochondria Different-Phenotype (%) [7]: 100%
Population Mitotic Cells (%) [7]: 7%
Population Normal (%) [7]: 81%
Population Pyknosed Nuclei (%) [7]: 77%
Population Tubulin-Different-Phenotype (%) [7]: 100%
Total Cell Count [7]: 316
Population Apoptotic (%) [8]: 97%
Population Fragmented Nuclei (%) [8]: 5%
Population Healthy Nuclei (%) [8]: 24%
Population Hoechst High Intensity Objects (%) [8]: 12%
Population Membrane Permeable-Phenotype (%) [8]: 0%
Population Mitotic Cells (%) [8]: 2%
Population Normal (%) [8]: 88%
Population Pyknosed Nuclei (%) [8]: 70%
Population Tubulin-Different-Phenotype (%) [8]: 93%
Total Cell Count [8]: 150
Population Apoptotic (%) [9]: 76%
Population Fragmented Nuclei (%) [9]: 21%
Population Healthy Nuclei (%) [9]: 48%
Population Hoechst High Intensity Objects (%) [9]: 12%
Population Membrane Permeable-Phenotype (%) [9]: 0%
Population Mitochondria Different-Phenotype (%) [9]: 67%
Population Mitotic Cells (%) [9]: 23%
Population Normal (%) [9]: 87%
Population Pyknosed Nuclei (%) [9]: 30%
Population Tubulin-Different-Phenotype (%) [9]: 53%
Total Cell Count [9]: 261
Population Apoptotic (%) [10]: 25%
Population Fragmented Nuclei (%) [10]: 4%
Population Healthy Nuclei (%) [10]: 72%
Population Hoechst High Intensity Objects (%) [10]: 4%
Population Membrane Permeable-Phenotype (%) [10]: 2%
Population Mitochondria Different-Phenotype (%) [10]: 45%
Population Mitotic Cells (%) [10]: 75%
Population Normal (%) [10]: 95%
Population Pyknosed Nuclei (%) [10]: 22%
Population Tubulin-Different-Phenotype (%) [10]: 56%
Total Cell Count [10]: 371
Population Apoptotic (%) [11]: 92%
Population Fragmented Nuclei (%) [11]: 13%
Population Healthy Nuclei (%) [11]: 10%
Population Hoechst High Intensity Objects (%) [11]: 26%
Population Membrane Permeable-Phenotype (%) [11]: 7%
Population Mitochondria Different-Phenotype (%) [11]: 100%
Population Mitotic Cells (%) [11]: 7%
Population Normal (%) [11]: 73%
Population Pyknosed Nuclei (%) [11]: 75%
Population Tubulin-Different-Phenotype (%) [11]: 82%
Total Cell Count [11]: 363
Population Apoptotic (%) [12]: 100%
Population Fragmented Nuclei (%) [12]: 5%
Population Healthy Nuclei (%) [12]: 28%
Population Hoechst High Intensity Objects (%) [12]: 17%
Population Membrane Permeable-Phenotype (%) [12]: 6%
Population Mitochondria Different-Phenotype (%) [12]: 96%
Population Mitotic Cells (%) [12]: 0%
Population Normal (%) [12]: 82%
Population Pyknosed Nuclei (%) [12]: 66%
Population Tubulin-Different-Phenotype (%) [12]: 57%
Total Cell Count [12]: 139
